Calls of active or inactive are those of the source. The calls are words filed in the database; no cut-off is given here.
test system: Salmonella typhi; assay: Antibacterial activity against Salmonella typhi CECT 409 assessed as inhibition of microbial growth at 125 ug/ml incubated for 18 hrs by 2-fold microtiter broth dilution method; format: functional, organism-based; conditions: Salmonella enterica subsp. enterica serovar Typhi
Method in brief: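 Compounds in DMSO, ten 2-fold serial dilutions (125 down to 0.24 µg/mL), mixed 1:1 with bacteria in Nutrient Broth at OD620 = 0.001. Incubated overnight (18 h) at 28 or 37 °C depending on strain. Growth read turbidimetrically at OD620; MIC is the lowest concentration completely inhibiting growth, per CLSI. Triplicate runs; tetracycline reference.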

Row | SMILES | growth inhibition (GI)
1 | COc1c(Br)cc(C2=C(C(=O)c3ccc(O)c(Br)c3)C(=O)O/C2=C\c2ccc(O)c(Br)c2)cc1Br | inactive
2 | COc1c(Br)cc(C2=C(C(=O)c3ccco3)C(=O)O/C2=C\c2ccc(O)c(Br)c2)cc1Br | inactive
3 | COc1c(Br)cc(C2=C(C(=O)c3cc(Br)c(O)c(Br)c3)C(=O)O/C2=C\c2ccc(O)cc2)cc1Br | inactive
4 | COc1ccc(C2=C(C(=O)c3ccc(O)cc3)C(=O)O/C2=C\c2ccc(O)c(Br)c2)cc1 | inactive
5 | COc1ccc(C2=C(C(=O)c3ccc(O)cc3)C(=O)O/C2=C\c2ccc(O)cc2)cc1 | inactive

test system: Escherichia coli; assay: Antibacterial activity against Escherichia coli CECT 405 assessed as inhibition of microbial growth at 125 ug/ml incubated for 18 hrs by 2-fold microtiter broth dilution method; format: functional, organism-based; conditions: not given
Method in brief: (§1)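 Compounds in DMSO, ten 2-fold serial dilutions (125 down to 0.24 µg/mL tested). Bacteria at OD620 = 0.001 in Nutrient Broth mixed 1:1 with dilutions. Incubated overnight (18 h) at 28°C or 37°C according to strain. Growth read turbidimetrically at OD620. MIC is the lowest concentration giving complete growth inhibition. Triplicate runs. Tetracycline as reference.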

Row | SMILES | growth inhibition (GI)
6 | COc1c(Br)cc(C2=C(C(=O)c3ccc(O)c(Br)c3)C(=O)O/C2=C\c2ccc(O)c(Br)c2)cc1Br | inactive
7 | COc1c(Br)cc(C2=C(C(=O)c3ccco3)C(=O)O/C2=C\c2ccc(O)c(Br)c2)cc1Br | inactive
8 | COc1c(Br)cc(C2=C(C(=O)c3cc(Br)c(O)c(Br)c3)C(=O)O/C2=C\c2ccc(O)cc2)cc1Br | inactive
9 | COc1ccc(C2=C(C(=O)c3ccc(O)cc3)C(=O)O/C2=C\c2ccc(O)c(Br)c2)cc1 | inactive
10 | COc1ccc(C2=C(C(=O)c3ccc(O)cc3)C(=O)O/C2=C\c2ccc(O)cc2)cc1 | inactive

test system: Enterococcus faecalis; assay: Antibacterial activity against Enterococcus faecalis CECT 481 assessed as inhibition of microbial growth at 125 ug/ml incubated for 18 hrs by 2-fold microtiter broth dilution method; format: functional, organism-based; conditions: not given; method in brief: as §1

Row | SMILES | growth inhibition (GI)
11 | COc1c(Br)cc(C2=C(C(=O)c3ccc(O)c(Br)c3)C(=O)O/C2=C\c2ccc(O)c(Br)c2)cc1Br | inactive
12 | COc1c(Br)cc(C2=C(C(=O)c3ccco3)C(=O)O/C2=C\c2ccc(O)c(Br)c2)cc1Br | inactive
13 | COc1c(Br)cc(C2=C(C(=O)c3cc(Br)c(O)c(Br)c3)C(=O)O/C2=C\c2ccc(O)cc2)cc1Br | inactive
14 | COc1ccc(C2=C(C(=O)c3ccc(O)cc3)C(=O)O/C2=C\c2ccc(O)c(Br)c2)cc1 | inactive
15 | COc1ccc(C2=C(C(=O)c3ccc(O)cc3)C(=O)O/C2=C\c2ccc(O)cc2)cc1 | inactive

test system: Escherichia coli; assay: Antibacterial activity against Escherichia coli CECT 100 assessed as inhibition of microbial growth at 125 ug/ml incubated for 18 hrs by 2-fold microtiter broth dilution method; format: functional, organism-based; conditions: not given; method in brief: as §1

Row | SMILES | growth inhibition (GI)
16 | COc1c(Br)cc(C2=C(C(=O)c3ccc(O)c(Br)c3)C(=O)O/C2=C\c2ccc(O)c(Br)c2)cc1Br | inactive
17 | COc1c(Br)cc(C2=C(C(=O)c3ccco3)C(=O)O/C2=C\c2ccc(O)c(Br)c2)cc1Br | inactive
18 | COc1c(Br)cc(C2=C(C(=O)c3cc(Br)c(O)c(Br)c3)C(=O)O/C2=C\c2ccc(O)cc2)cc1Br | inactive
19 | COc1ccc(C2=C(C(=O)c3ccc(O)cc3)C(=O)O/C2=C\c2ccc(O)c(Br)c2)cc1 | inactive
20 | COc1ccc(C2=C(C(=O)c3ccc(O)cc3)C(=O)O/C2=C\c2ccc(O)cc2)cc1 | inactive

test system: Bacillus subtilis; assay: Antibacterial activity against Bacillus subtilis CECT 35 assessed as inhibition of microbial growth at 125 ug/ml incubated for 18 hrs by 2-fold microtiter broth dilution method; format: functional, organism-based; conditions: not given; method in brief: as §1

Row | SMILES | growth inhibition (GI)
21 | COc1c(Br)cc(C2=C(C(=O)c3ccc(O)c(Br)c3)C(=O)O/C2=C\c2ccc(O)c(Br)c2)cc1Br | inactive
22 | COc1c(Br)cc(C2=C(C(=O)c3ccco3)C(=O)O/C2=C\c2ccc(O)c(Br)c2)cc1Br | inactive
23 | COc1c(Br)cc(C2=C(C(=O)c3cc(Br)c(O)c(Br)c3)C(=O)O/C2=C\c2ccc(O)cc2)cc1Br | inactive
24 | COc1ccc(C2=C(C(=O)c3ccc(O)cc3)C(=O)O/C2=C\c2ccc(O)c(Br)c2)cc1 | inactive
25 | COc1ccc(C2=C(C(=O)c3ccc(O)cc3)C(=O)O/C2=C\c2ccc(O)cc2)cc1 | inactive

test system: Pectobacterium carotovorum; assay: Antibacterial activity against Erwinia carotovora CECT 225 assessed as inhibition of microbial growth at 125 ug/ml incubated for 18 hrs by 2-fold microtiter broth dilution method; format: functional, organism-based; conditions: not given; method in brief: as §1

Row | SMILES | growth inhibition (GI)
26 | COc1c(Br)cc(C2=C(C(=O)c3ccc(O)c(Br)c3)C(=O)O/C2=C\c2ccc(O)c(Br)c2)cc1Br | inactive
27 | COc1c(Br)cc(C2=C(C(=O)c3ccco3)C(=O)O/C2=C\c2ccc(O)c(Br)c2)cc1Br | inactive
28 | COc1c(Br)cc(C2=C(C(=O)c3cc(Br)c(O)c(Br)c3)C(=O)O/C2=C\c2ccc(O)cc2)cc1Br | inactive
29 | COc1ccc(C2=C(C(=O)c3ccc(O)cc3)C(=O)O/C2=C\c2ccc(O)c(Br)c2)cc1 | inactive
30 | COc1ccc(C2=C(C(=O)c3ccc(O)cc3)C(=O)O/C2=C\c2ccc(O)cc2)cc1 | inactive

test system: Bacillus cereus; assay: Antibacterial activity against Bacillus cereus CECT 148 assessed as inhibition of microbial growth at 125 ug/ml incubated for 18 hrs by 2-fold microtiter broth dilution method; format: functional, organism-based; conditions: not given; method in brief: as §1

Row | SMILES | growth inhibition (GI)
31 | COc1c(Br)cc(C2=C(C(=O)c3ccc(O)c(Br)c3)C(=O)O/C2=C\c2ccc(O)c(Br)c2)cc1Br | inactive
32 | COc1c(Br)cc(C2=C(C(=O)c3ccco3)C(=O)O/C2=C\c2ccc(O)c(Br)c2)cc1Br | inactive
33 | COc1c(Br)cc(C2=C(C(=O)c3cc(Br)c(O)c(Br)c3)C(=O)O/C2=C\c2ccc(O)cc2)cc1Br | inactive
34 | COc1ccc(C2=C(C(=O)c3ccc(O)cc3)C(=O)O/C2=C\c2ccc(O)c(Br)c2)cc1 | inactive
35 | COc1ccc(C2=C(C(=O)c3ccc(O)cc3)C(=O)O/C2=C\c2ccc(O)cc2)cc1 | inactive

test system: Staphylococcus aureus; assay: Antibacterial activity against Staphylococcus aureus CECT 86 assessed as inhibition of microbial growth at 125 ug/ml incubated for 18 hrs by 2-fold microtiter broth dilution method; format: functional, organism-based; conditions: not given; method in brief: as §1

Row | SMILES | growth inhibition (GI)
36 | COc1c(Br)cc(C2=C(C(=O)c3ccc(O)c(Br)c3)C(=O)O/C2=C\c2ccc(O)c(Br)c2)cc1Br | inactive
37 | COc1c(Br)cc(C2=C(C(=O)c3ccco3)C(=O)O/C2=C\c2ccc(O)c(Br)c2)cc1Br | inactive
38 | COc1c(Br)cc(C2=C(C(=O)c3cc(Br)c(O)c(Br)c3)C(=O)O/C2=C\c2ccc(O)cc2)cc1Br | inactive
39 | COc1ccc(C2=C(C(=O)c3ccc(O)cc3)C(=O)O/C2=C\c2ccc(O)c(Br)c2)cc1 | inactive
40 | COc1ccc(C2=C(C(=O)c3ccc(O)cc3)C(=O)O/C2=C\c2ccc(O)cc2)cc1 | inactive

From ChEMBL document CHEMBL3585302, “Synthesis and antibacterial activities of cadiolides A, B and C and analogues” (Bioorg Med Chem, 2015)
